Data reported in ChEMBL document CHEMBL1153229, “The first synthetic agonists of FFA2: Discovery and SAR of phenylacetamides as allosteric modulators” (Bioorg Med Chem Lett, 2010).
pIC50: −log10 of the molar value.

Assays:
[1] = molecular target: T1, Free fatty acid receptor 2 (Homo sapiens) (UniProt O15552); assay: Agonist activity at human FFA2 receptor expressed in CHO cells assessed as inhibition of forskolin-induced cAMP production relative to acetate; assay type: functional, cell-based
T1 sequence (whole entry): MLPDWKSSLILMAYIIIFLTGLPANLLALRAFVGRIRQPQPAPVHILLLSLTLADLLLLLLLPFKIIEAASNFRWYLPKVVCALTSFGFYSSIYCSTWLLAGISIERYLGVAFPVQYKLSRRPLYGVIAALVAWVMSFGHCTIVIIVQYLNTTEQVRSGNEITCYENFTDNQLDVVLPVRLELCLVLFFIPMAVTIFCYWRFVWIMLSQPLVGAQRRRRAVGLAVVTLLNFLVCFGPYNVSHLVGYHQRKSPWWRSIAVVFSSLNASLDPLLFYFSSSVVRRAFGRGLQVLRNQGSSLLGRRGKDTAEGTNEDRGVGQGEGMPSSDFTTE
Method in brief: (§1)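 Suspended cells, 10,000 per well, in Hank's balanced salt solution with 25 mM HEPES and 0.01% (w/v) BSA. Stimulated with forskolin (5 μM final) plus serially diluted test ligands, room temperature for 30 min. Antibody and lysis reagents then added, followed by overnight dark incubation with detection solution. Luminescence read (RLU). Efficacy expressed relative to acetate. Means of four experiments.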

[2] = molecular target: T2, Free fatty acid receptor 2 (Homo sapiens, UniProt O15552); assay: Agonist activity at human FFA2 receptor expressed in CHO cells assessed as inhibition of forskolin-induced cAMP production; assay type: functional, cell-based; method in brief: as §1
T2 sequence (O15552 whole entry): T1 sequence (whole entry)

Row | SMILES | Efficacy [1] [%] | pIC50 [2]
1 | CC(C)[C@H](C(=O)NCc1ccccc1)c1ccc(Cl)cc1 | < 30 | < 4.00
2 | CC(C)C(C(=O)Nc1nc(-c2cccnc2)cs1)c1ccc(Cl)cc1 (racemic) | < 30 | < 4.00
3 | CC(C)C(C(=O)Nc1cnccn1)c1ccc(Cl)cc1 (racemic) | 115 | 5.24
4 | O=C(Nc1ncc(F)s1)C1(c2ccc(Cl)cc2)CCCC1 | 88 | 5.30
5 | CC(C)C(C(=O)Nc1ncccn1)c1ccc(Cl)cc1 (racemic) | 50 | 4.28
6 | CC(C)(C(=O)Nc1ncc(F)s1)c1ccc(Cl)cc1 | 57 | 4.30
7 | CC(C)[C@H](C(=O)Nc1ccc(F)cn1)c1ccc(Cl)cc1 | 93 | 5.89
8 | CCC[C@H](C(=O)Nc1nccs1)c1ccc(Cl)cc1 | 108 | 5.26
9 | CC(C)(C)[C@H](C(=O)Nc1ncc(Cc2ccc(Cl)cc2)s1)c1ccc(Cl)cc1 | 100 | 4.60
10 | CC(C)[C@H](C(=O)Nc1cc[nH]n1)c1ccc(Cl)cc1 | < 30 | 
11 | CC(C)[C@H](C(=O)NC1=NC(=O)CS1)c1ccc(Cl)cc1 | 96 | 4.70
12 | CC(C)[C@H](C(=O)Nc1ccncc1)c1ccc(Cl)cc1 | 40 | 4.25
13 | CC(C)[C@H](C(=O)Nc1nncs1)c1ccc(Cl)cc1 | 115 | 4.92
14 | CC(C)[C@H](C(=O)Nc1ccccc1)c1ccc(Cl)cc1 | < 30 | < 4.00
15 | CC(C)[C@H](C(=O)Nc1cnns1)c1ccc(Cl)cc1 | 48 | 4.24
16 | CC(C)[C@H](C(=O)Nc1ncc(C(N)=O)s1)c1ccc(Cl)cc1 | 59 | 4.15
17 | CC(C)C(C(=O)Nc1nccs1)c1ccc(Cl)cc1 (racemic) | 98 | 6.10
18 | CC(C)[C@H](C(=O)Nc1ncc(C#N)s1)c1ccc(Cl)cc1 | 105 | 5.70
19 | O=C(Nc1ncc(F)s1)[C@H](c1ccnc(Cl)c1)C1CC1 | 120 | 4.80
20 | CC(C)[C@H](C(=O)Nc1ccccn1)c1ccc(Cl)cc1 | 92 | 5.85
21 | CC(C)[C@H](C(=O)Nc1ncc(C(F)(F)F)s1)c1ccc(Cl)cc1 | 95 | 5.82
22 | CC(C)C(C(=O)Nc1nc2ccccc2s1)c1ccc(Cl)cc1 (racemic) | 91 | 5.52

Row | SMILES | Efficacy [1] [%] | pIC50 [2]
23 | CC(C)(C)[C@H](C(=O)Nc1ncc(C#N)s1)c1ccc(Cl)cc1 | 106 | 5.82
24 | CC(C)[C@H](C(=O)Nc1nc(C(C)(C)C)cs1)c1ccc(Cl)cc1 | 45 | 5.10
25 | CCC(=O)O | 100 | 
26 | O=C(Nc1nccs1)C(c1ccc(Cl)cc1)c1ccc(Cl)cc1 | < 30 | < 4.00
27 | O=C(Nc1ncc(F)s1)[C@H](c1ccccn1)C1CC1 | 75 | 4.35
28 | CC(C)(C)[C@H](C(=O)Nc1ncc(C(F)(F)F)s1)c1ccc(Cl)cc1 | 95 | 5.82
29 | O=C(Cc1ccc(Cl)cc1)Nc1nccs1 | < 30 | < 4.00
30 | COC(=O)c1cnc(NC(=O)[C@H](c2ccc(Cl)cc2)C(C)C)s1 | 98 | 5.70
31 | O=C(Nc1ncc(F)s1)C1(c2ccc(Cl)cc2)CCCCC1 | 81 | 5.07
32 | CC(C)[C@H](NC(=O)c1nccs1)c1ccc(Cl)cc1 | < 30 | < 4.00
33 | O=C(Nc1ncc(F)s1)[C@H](c1ccc(Cl)cc1)C1CC1 | 103 | 5.92
34 | CC(=O)O [ACETIC ACID] | 100 | 3.92
35 | CC(C)(C)[C@H](C(=O)Nc1ncc(N2CCS(=O)(=O)CC2)s1)c1ccc(Cl)cc1 | 118 | 5.62
36 | CC(C)[C@H](C(=O)Nc1ncco1)c1ccc(Cl)cc1 | 92 | 4.60
37 | CC(C)[C@H](C(=O)Nc1ncc[nH]1)c1ccc(Cl)cc1 | 55 | 4.70
38 | Cc1nc(NC(=O)[C@H](c2ccc(Cl)cc2)C(C)C)sc1C | 97 | 5.74
39 | CC(C)[C@H](C(=O)Nc1ncc(C(=O)O)s1)c1ccc(Cl)cc1 | 42 | 4.10
40 | COCC[C@H](C(=O)Nc1nccs1)c1ccc(Cl)cc1 | 53 | 3.77
41 | CC(C)[C@H](C(=O)NC1=NCCS1)c1ccc(Cl)cc1 | 109 | 5.68
42 | Cc1csc(NC(=O)[C@H](c2ccc(Cl)cc2)C(C)C)n1 | 87 | 5.85
43 | C=CC[C@H](C(=O)Nc1nccs1)c1ccc(Cl)cc1 | 88 | 5.96
44 | CC(C)C(C(=O)O)c1ccc(Cl)cc1 (racemic) | < 30 | < 4.00

Row | SMILES | Efficacy [1] [%] | pIC50 [2]
45 | CC(C)(C)[C@H](C(=O)Nc1ncc(F)s1)c1ccc(Cl)cc1 | 92 | 6.15
46 | CC(C)C[C@H](C(=O)Nc1nccs1)c1ccc(Cl)cc1 | 68 | 6.22
47 | O=C(Nc1ncc(F)s1)C1(c2ccc(Cl)cc2)CC1 | < 30 | < 4.00
48 | O=C(Nc1ncc(F)s1)[C@H](c1ccc(C(F)(F)F)cc1)C1CC1 | 108 | 5.96
49 | CNC(=O)[C@H](c1ccc(Cl)cc1)C(C)C | 66 | 4.96
50 | C[C@H](C(=O)Nc1nccs1)c1ccc(Cl)cc1 | 83 | 4.34
51 | CC(C)[C@H](C(=O)Nc1ccon1)c1ccc(Cl)cc1 (racemic) | 90 | 4.44
52 | CC(C)[C@H](CNc1nccs1)c1ccc(Cl)cc1 | < 30 | < 4.00
53 | CC(C)[C@H](C(=O)Nc1nc2cc(Cl)ccc2o1)c1ccc(Cl)cc1 | 88 | 5.37
54 | CC(C)C(C(N)=O)c1ccc(Cl)cc1 (racemic) | < 30 | < 4.00
55 | CC(C)[C@H](C(=O)Nc1cccnn1)c1ccc(Cl)cc1 | 101 | 5.64
56 | CSc1cnc(NC(=O)[C@H](c2ccc(Cl)cc2)C(C)(C)C)s1 | 109 | 6.30
57 | CC(C)C(C(=O)Nc1nnn[nH]1)c1ccc(Cl)cc1 (racemic) | < 30 | < 4.00
58 | CC(C)[C@H](C(=O)Nc1cccc(F)n1)c1ccc(Cl)cc1 | 84 | 5.96
59 | CC(C)[C@H](C(=O)NC(C)(C)C)c1ccc(Cl)cc1 | < 30 | < 4.00
60 | CC(C)C(C(=O)Nc1cccnc1)c1ccc(Cl)cc1 (racemic) | 73 | 4.31
61 | CC(C)[C@H](C(=O)N(C)c1nccs1)c1ccc(Cl)cc1 | 37 | 4.08
62 | CC(C)[C@H](C(=O)Nc1nc(C(F)(F)F)cs1)c1ccc(Cl)cc1 | 123 | 4.77
63 | CC(C)(C)[C@H](C(=O)Nc1ncc(S(C)(=O)=O)s1)c1ccc(Cl)cc1 | 107 | 5.47
64 | CS(=O)(=O)c1ccc([C@@H](C(=O)Nc2ncc(F)s2)C2CC2)cc1 | < 30 | < 4.00
65 | CC(C)(C)[C@H](C(=O)Nc1ncc(N2CCOCC2)s1)c1ccc(Cl)cc1 | 111 | 5.80
66 | CC(C)[C@H](C(=O)Nc1ccn[nH]1)c1ccc(Cl)cc1 |  | < 4.00
